ChEMBL document CHEMBL4339192, “De Novo Designed Amphipathic α-Helical Antimicrobial Peptides Incorporating Dab and Dap Residues on the Polar Face To Treat the Gram-Negative Pathogen, Acinetobacter baumannii” (J Med Chem, 2019)
Where a SMILES comes first, the peptide text is derived from it. [ ]: non-standard residue; d: D form. Dab = NCC[C@H](N)C(=O)O

What was measured:
Acinetobacter baumannii [1] = experiment: Ratio of MIC for Acinetobacter baumannii 649 measured in presence of 25% human serum to MIC for Acinetobacter baumannii 649 in absence of 25% human serum; type: functional
How it was run: (§1)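 Blood strain 649 was tested by MH broth microdilution with and without 25% (v/v) human serum added to the medium. The test used a final inoculum of 5 × 10^5 cfu/mL and incubation at 37 °C. The ratio is the MIC in serum over the MIC in MH alone.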

Acinetobacter baumannii [2] = experiment: Antibacterial activity against Acinetobacter baumannii 649 measured after 24 hrs in presence of 25% human serum by microtiter dilution method; type: functional; conditions: Acinetobacter baumannii, 649, 24 h; how it was run: as §1
[3] = Therapeutic index, ratio of HC50 for human RBC to MIC for polymyxin B/colistin-resistant Acinetobacter baumannii M89963; type: toxicity; conditions: human red blood cells, read-out: TI
How it was run: (§2)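 T.I. = HC50/MIC. For HC50, peptide (quantified by amino acid analysis) was two-fold serially diluted over 12 concentrations up to 1000 μg/mL. It was incubated with 1% fresh human erythrocytes in PBS, pH 7.4, for 18 h at 37 °C. After 800g centrifugation, hemoglobin was read at 570 nm against water (100%) and no-peptide (0%) controls. HC50 came from a lysis-versus-concentration plot, average of 3 replicates.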

Acinetobacter baumannii [4] = experiment: Antibacterial activity against Acinetobacter baumannii 649 measured after 24 hrs by microtiter dilution method; type: functional; conditions: Acinetobacter baumannii, 649, 24 h
How it was run: (§3)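 Broth microdilution in Mueller-Hinton (MH) medium. […] Plates were incubated 24 h at 37 °C. MIC was the lowest peptide concentration that inhibited growth, based on three sets of replicates.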

[5] = Therapeutic index, ratio of HC50 for human RBC to MIC for polymyxin B/colistin-resistant Acinetobacter baumannii M89955; type: toxicity; conditions: human red blood cells, read-out: TI; how it was run: as §2
[6] = Therapeutic index, ratio of HC50 for human RBC to MIC for polymyxin B/colistin-resistant Acinetobacter baumannii M89953; type: toxicity; conditions: human red blood cells, read-out: TI; how it was run: as §2
[7] = Therapeutic index, ratio of HC50 for human RBC to MIC for polymyxin B/colistin-resistant Acinetobacter baumannii M89951; type: toxicity; conditions: human red blood cells, read-out: TI; how it was run: as §2
[8] = Therapeutic index, ratio of HC50 for human RBC to MIC for polymyxin B/colistin-resistant Acinetobacter baumannii M89952; type: toxicity; conditions: human red blood cells, read-out: TI; how it was run: as §2
[9] = Therapeutic index, ratio of HC50 for human RBC to MIC for polymyxin B/colistin-resistant Acinetobacter baumannii M89949; type: toxicity; conditions: human red blood cells, read-out: TI; how it was run: as §2
[10] = Hemolytic activity against human RBC measured after 18 hrs by spectrophotometric method; type: ADME, cell-based, Erythrocyte; conditions: human red blood cells (erythrocytes)
How it was run: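 Peptide (amount by amino acid analysis), two-fold serial dilutions at 12 concentrations up to 1000 μg/mL, with 1% human erythrocytes in PBS pH 7.4, 37 °C, 18 h. Unlysed cells removed by centrifugation (800g); hemoglobin read at 570 nm. Water-lysed cells = 100%, no-peptide cells = 0%. HC50 from plot of % lysis vs concentration (μM), average of 3 replicates.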

[11] = Therapeutic index, ratio of HC50 for human RBC to MIC for polymyxin B/colistin-resistant Acinetobacter baumannii M89941; type: toxicity; conditions: human red blood cells, read-out: TI; how it was run: as §2
Acinetobacter baumannii [12] = experiment: Antibacterial activity against Acinetobacter baumannii isolate 1001611 measured after 24 hrs by microtiter dilution method; type: functional; conditions: isolate 1001611, 24 h; how it was run: as §3
Acinetobacter baumannii [13] = experiment: Antibacterial activity against Acinetobacter baumannii isolate 1007660 measured after 24 hrs by microtiter dilution method; type: functional; conditions: isolate 1007660, 24 h; how it was run: as §3
Acinetobacter baumannii [14] = experiment: Antibacterial activity against Acinetobacter baumannii isolate 1021371 measured after 24 hrs by microtiter dilution method; type: functional; conditions: isolate 1021371, 24 h; how it was run: as §3
Acinetobacter baumannii [15] = experiment: Antibacterial activity against Acinetobacter baumannii isolate 952654 measured after 24 hrs by microtiter dilution method; type: functional; conditions: isolate 952654, 24 h; how it was run: as §3
Acinetobacter baumannii [16] = experiment: Antibacterial activity against Acinetobacter baumannii isolate 9383370 measured after 24 hrs by microtiter dilution method; type: functional; conditions: isolate 9383370, 24 h; how it was run: as §3
Acinetobacter baumannii [17] = experiment: Antibacterial activity against Acinetobacter baumannii isolate 961997 measured after 24 hrs by microtiter dilution method; type: functional; conditions: isolate 961997, 24 h; how it was run: as §3
Acinetobacter baumannii [18] = experiment: Antibacterial activity against Acinetobacter baumannii isolate 1002956 measured after 24 hrs by microtiter dilution method; type: functional; conditions: isolate 1002956, 24 h; how it was run: as §3
Acinetobacter baumannii [19] = experiment: Antibacterial activity against Acinetobacter baumannii isolate 977751 measured after 24 hrs by microtiter dilution method; type: functional; conditions: isolate 977751, 24 h; how it was run: as §3
Acinetobacter baumannii [20] = experiment: Antibacterial activity against Acinetobacter baumannii isolate 1035166 measured after 24 hrs by microtiter dilution method; type: functional; conditions: isolate 1035166, 24 h; how it was run: as §3
Acinetobacter baumannii [21] = experiment: Antibacterial activity against Acinetobacter baumannii isolate 1010282 measured after 24 hrs by microtiter dilution method; type: functional; conditions: isolate 1010282, 24 h; how it was run: as §3
Acinetobacter baumannii [22] = experiment: Antibacterial activity against Acinetobacter baumannii isolate 1010245 measured after 24 hrs by microtiter dilution method; type: functional; conditions: isolate 1010245, 24 h; how it was run: as §3
Acinetobacter baumannii [23] = experiment: Antibacterial activity against Acinetobacter baumannii isolate 1017395 measured after 24 hrs by microtiter dilution method; type: functional; conditions: isolate 1017395, 24 h; how it was run: as §3
Acinetobacter baumannii [24] = experiment: Antibacterial activity against Acinetobacter baumannii isolate 968886 measured after 24 hrs by microtiter dilution method; type: functional; conditions: isolate 968886, 24 h; how it was run: as §3
Acinetobacter baumannii [25] = experiment: Antibacterial activity against Acinetobacter baumannii isolate 964304 measured after 24 hrs by microtiter dilution method; type: functional; conditions: isolate 964304, 24 h; how it was run: as §3
Acinetobacter baumannii [26] = experiment: Antibacterial activity against Acinetobacter baumannii isolate 963659 measured after 24 hrs by microtiter dilution method; type: functional; conditions: isolate 963659, 24 h; how it was run: as §3
Acinetobacter baumannii [27] = experiment: Antibacterial activity against Acinetobacter baumannii isolate 963618 measured after 24 hrs by microtiter dilution method; type: functional; conditions: isolate 963618, 24 h; how it was run: as §3
Acinetobacter baumannii [28] = experiment: Antibacterial activity against Acinetobacter baumannii isolate 1018887 measured after 24 hrs by microtiter dilution method; type: functional; conditions: isolate 1018887, 24 h; how it was run: as §3
Acinetobacter baumannii [29] = experiment: Antibacterial activity against Acinetobacter baumannii isolate 1035794 measured after 24 hrs by microtiter dilution method; type: functional; conditions: isolate 1035794, 24 h; how it was run: as §3
Acinetobacter baumannii [30] = experiment: Antibacterial activity against Acinetobacter baumannii isolate 981650 measured after 24 hrs by microtiter dilution method; type: functional; conditions: isolate 981650, 24 h; how it was run: as §3
Acinetobacter baumannii [31] = experiment: Antibacterial activity against Acinetobacter baumannii isolate 965463 measured after 24 hrs by microtiter dilution method; type: functional; conditions: isolate 965463, 24 h; how it was run: as §3
Acinetobacter baumannii [32] = experiment: Antibacterial activity against polymyxin B/colistin-resistant Acinetobacter baumannii M89963 measured after 24 hrs by microtiter dilution method; type: functional; conditions: M89963, 24 h; how it was run: as §3
Acinetobacter baumannii [33] = experiment: Antibacterial activity against polymyxin B/colistin-resistant Acinetobacter baumannii M89955 measured after 24 hrs by microtiter dilution method; type: functional; conditions: M89955, 24 h; how it was run: as §3
Acinetobacter baumannii [34] = experiment: Antibacterial activity against polymyxin B/colistin-resistant Acinetobacter baumannii M89953 measured after 24 hrs by microtiter dilution method; type: functional; conditions: M89953, 24 h; how it was run: as §3
Acinetobacter baumannii [35] = experiment: Antibacterial activity against polymyxin B/colistin-resistant Acinetobacter baumannii M89952 measured after 24 hrs by microtiter dilution method; type: functional; conditions: M89952, 24 h; how it was run: as §3
Acinetobacter baumannii [36] = experiment: Antibacterial activity against polymyxin B/colistin-resistant Acinetobacter baumannii M89951 measured after 24 hrs by microtiter dilution method; type: functional; conditions: M89951, 24 h; how it was run: as §3
Acinetobacter baumannii [37] = experiment: Antibacterial activity against polymyxin B/colistin-resistant Acinetobacter baumannii M89949 measured after 24 hrs by microtiter dilution method; type: functional; conditions: M89949, 24 h; how it was run: as §3
Acinetobacter baumannii [38] = experiment: Antibacterial activity against polymyxin B/colistin-resistant Acinetobacter baumannii M89941 measured after 24 hrs by microtiter dilution method; type: functional; conditions: M89941, 24 h; how it was run: as §3

CC(=O)N[C@H](CCCCN)C(=O)N[C@H](CC(C)C)C(=O)N[C@@H](CCN)C(=O)N[C@H](CO)C(=O)N[C@H](CC(C)C)C(=O)N[C@H](CC(C)C)C(=O)N[C@@H](CCN)C(=O)N[C@@H](C(=O)N[C@H](CC(C)C)C(=O)N[C@H](CO)C(=O)N[C@@H](CCN)C(=O)N[C@H](C)C(=O)N[C@H](C)C(=O)N[C@H](C)C(=O)N[C@H](C)C(=O)N[C@H](C)C(=O)N[C@H](CC(C)C)C(=O)N[C@@H](CCN)C(=O)N[C@@H](C(=O)N[C@H](CC(C)C)C(=O)N[C@H](CC(C)C)C(=O)N[C@@H](CCN)C(=O)N[C@H](C)C(=O)N[C@H](CC(C)C)C(=O)N[C@H](CO)C(=O)N[C@@H](CCN)C(N)=O)[C@H](C)O)[C@H](C)O (Ac-[dK][dL][Dab][dS][dL][dL][Dab][dT][dL][dS][Dab][dA][dA][dA][dA][dA][dL][Dab][dT][dL][dL][Dab][dA][dL][dS][Dab]-NH2)
0.5 µM: MIC (Acinetobacter baumannii [28])
0.8 µM: MIC (Acinetobacter baumannii [4]) | MIC (Acinetobacter baumannii [12]) | MIC (Acinetobacter baumannii [13]) | MIC (Acinetobacter baumannii [14]) | MIC (Acinetobacter baumannii [15]) | MIC (Acinetobacter baumannii [17]) | MIC (Acinetobacter baumannii [18]) | MIC (Acinetobacter baumannii [20]) | MIC (Acinetobacter baumannii [21]) | MIC (Acinetobacter baumannii [22]) | MIC (Acinetobacter baumannii [23]) | MIC (Acinetobacter baumannii [24]) | MIC (Acinetobacter baumannii [27]) | MIC (Acinetobacter baumannii [29]) | MIC (Acinetobacter baumannii [31]) | MIC (Acinetobacter baumannii [32]) | MIC (Acinetobacter baumannii [33]) | MIC (Acinetobacter baumannii [34]) | MIC (Acinetobacter baumannii [35]) | MIC (Acinetobacter baumannii [36]) | MIC (Acinetobacter baumannii [37])
4: Ratio (Acinetobacter baumannii [1])
3 µM: MIC (Acinetobacter baumannii [2])
0.4 µM: MIC (Acinetobacter baumannii [26]) | MIC (Acinetobacter baumannii [30])
8.6: selectivity ratio [3] | selectivity ratio [5] | selectivity ratio [6] | selectivity ratio [7] | selectivity ratio [8] | selectivity ratio [9] | selectivity ratio [11]
7.7 µM: HC50 at 18 h [10]
1.5 µM: MIC (Acinetobacter baumannii [16]) | MIC (Acinetobacter baumannii [25]) | MIC (Acinetobacter baumannii [38])
3.1 µM: MIC (Acinetobacter baumannii [19])
